Measurements published in ChEMBL document CHEMBL4196108, “5-Aroylindoles Act as Selective Histone Deacetylase 6 Inhibitors Ameliorating Alzheimer's Disease Phenotypes” (J Med Chem, 2018).
Activity calls are given as the source filed them. The calls are words filed in the database; no cut-off is given here.

Assays:
[1] = organism: Homo sapiens; test: Selectivity index, ratio of IC50 for human HDAC2 to IC50 for human HDAC6
[2] = organism: Homo sapiens; test: Selectivity index, ratio of IC50 for human HDAC1 to IC50 for human HDAC6
[3] = molecular target: T1, Protein deacetylase HDAC6 (Homo sapiens, UniProt Q9UBN7); test: Inhibition of human HDAC6 using RHKKAc peptide as substrate
T1 sequence (Q9UBN7 whole entry): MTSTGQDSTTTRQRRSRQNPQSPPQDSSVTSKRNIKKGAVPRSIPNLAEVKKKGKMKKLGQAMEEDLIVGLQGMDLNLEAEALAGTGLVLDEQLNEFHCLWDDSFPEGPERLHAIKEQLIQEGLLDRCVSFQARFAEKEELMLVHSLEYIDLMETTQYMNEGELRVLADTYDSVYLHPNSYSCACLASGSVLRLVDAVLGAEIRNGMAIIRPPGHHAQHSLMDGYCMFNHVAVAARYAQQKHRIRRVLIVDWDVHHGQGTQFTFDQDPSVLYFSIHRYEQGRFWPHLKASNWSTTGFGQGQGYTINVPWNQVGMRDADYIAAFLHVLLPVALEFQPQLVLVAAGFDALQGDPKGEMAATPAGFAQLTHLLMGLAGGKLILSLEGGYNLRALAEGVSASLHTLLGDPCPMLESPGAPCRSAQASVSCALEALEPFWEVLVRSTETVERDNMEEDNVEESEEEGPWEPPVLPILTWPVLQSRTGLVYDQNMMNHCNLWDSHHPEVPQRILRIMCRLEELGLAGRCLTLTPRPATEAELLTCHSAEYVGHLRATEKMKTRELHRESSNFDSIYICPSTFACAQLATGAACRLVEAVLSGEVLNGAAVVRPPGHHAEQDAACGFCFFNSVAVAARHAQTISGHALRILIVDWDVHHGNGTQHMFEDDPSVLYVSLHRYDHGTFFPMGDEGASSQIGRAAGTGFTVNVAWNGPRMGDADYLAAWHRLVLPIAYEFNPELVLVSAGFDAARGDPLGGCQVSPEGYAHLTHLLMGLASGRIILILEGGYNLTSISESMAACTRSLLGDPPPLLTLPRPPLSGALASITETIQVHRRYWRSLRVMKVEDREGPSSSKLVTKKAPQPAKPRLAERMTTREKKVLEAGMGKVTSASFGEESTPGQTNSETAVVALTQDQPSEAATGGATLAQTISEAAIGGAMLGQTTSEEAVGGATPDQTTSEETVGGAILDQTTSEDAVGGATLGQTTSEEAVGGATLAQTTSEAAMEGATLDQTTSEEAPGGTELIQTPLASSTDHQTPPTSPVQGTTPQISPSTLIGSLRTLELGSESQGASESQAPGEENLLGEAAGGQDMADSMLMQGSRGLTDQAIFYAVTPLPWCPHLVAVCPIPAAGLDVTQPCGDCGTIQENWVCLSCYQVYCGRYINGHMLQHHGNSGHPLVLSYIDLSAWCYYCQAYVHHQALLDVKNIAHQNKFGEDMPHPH

[4] = molecular target: Histone deacetylase 2 (Homo sapiens, UniProt Q92769); test: Inhibition of human HDAC2 using RHKKAc peptide as substrate
Sequence of Histone deacetylase 2 (Q92769 whole entry): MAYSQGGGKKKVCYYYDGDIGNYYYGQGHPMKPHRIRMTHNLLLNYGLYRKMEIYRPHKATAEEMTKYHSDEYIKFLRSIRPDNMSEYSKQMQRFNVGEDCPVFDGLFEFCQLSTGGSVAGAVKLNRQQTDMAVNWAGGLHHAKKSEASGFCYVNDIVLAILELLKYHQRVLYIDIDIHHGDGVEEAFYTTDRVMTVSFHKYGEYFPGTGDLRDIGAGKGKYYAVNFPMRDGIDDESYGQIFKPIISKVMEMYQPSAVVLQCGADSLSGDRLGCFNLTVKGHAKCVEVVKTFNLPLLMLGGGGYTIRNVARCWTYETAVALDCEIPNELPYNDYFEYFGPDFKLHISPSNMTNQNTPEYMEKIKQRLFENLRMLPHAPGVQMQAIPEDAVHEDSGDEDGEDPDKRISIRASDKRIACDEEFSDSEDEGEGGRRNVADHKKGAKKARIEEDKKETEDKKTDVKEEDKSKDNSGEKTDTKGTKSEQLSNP

[5] = organism: Homo sapiens; test: Selectivity index, ratio of IC50 for human HDAC8 to IC50 for human HDAC6
[6] = molecular target: T2, Histone deacetylase 8 (Homo sapiens, UniProt Q9BY41); test: Inhibition of human HDAC8 using RHKAcKAc peptide as substrate
T2 sequence (Q9BY41 whole entry): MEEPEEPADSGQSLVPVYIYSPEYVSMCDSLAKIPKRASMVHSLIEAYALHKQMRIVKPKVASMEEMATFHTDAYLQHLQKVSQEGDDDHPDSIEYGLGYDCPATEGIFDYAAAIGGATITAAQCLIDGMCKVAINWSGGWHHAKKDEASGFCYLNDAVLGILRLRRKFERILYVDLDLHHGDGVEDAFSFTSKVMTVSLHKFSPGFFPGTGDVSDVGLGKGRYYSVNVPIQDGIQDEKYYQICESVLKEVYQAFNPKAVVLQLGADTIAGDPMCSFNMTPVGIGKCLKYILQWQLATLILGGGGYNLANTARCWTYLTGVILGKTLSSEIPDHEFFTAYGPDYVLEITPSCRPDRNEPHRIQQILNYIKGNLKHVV

[7] = molecular target: Histone deacetylase 1 (Homo sapiens, UniProt Q13547); test: Inhibition of human HDAC1 using RHKKAc peptide as substrate
Sequence of Histone deacetylase 1 (Q13547 whole entry): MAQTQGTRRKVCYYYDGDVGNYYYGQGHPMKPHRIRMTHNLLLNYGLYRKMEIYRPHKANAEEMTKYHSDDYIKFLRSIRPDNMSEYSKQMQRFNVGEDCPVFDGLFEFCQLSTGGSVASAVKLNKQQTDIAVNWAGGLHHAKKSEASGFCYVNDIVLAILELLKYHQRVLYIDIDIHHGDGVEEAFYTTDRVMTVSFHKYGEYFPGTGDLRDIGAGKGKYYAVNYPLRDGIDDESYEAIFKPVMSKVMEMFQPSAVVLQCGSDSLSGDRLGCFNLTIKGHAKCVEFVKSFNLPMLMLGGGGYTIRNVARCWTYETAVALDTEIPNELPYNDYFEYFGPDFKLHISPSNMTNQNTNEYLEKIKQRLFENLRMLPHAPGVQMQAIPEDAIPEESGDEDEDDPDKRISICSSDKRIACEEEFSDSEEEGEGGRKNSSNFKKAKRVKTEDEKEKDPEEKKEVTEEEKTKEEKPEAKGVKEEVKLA

[8] = organism: Homo sapiens; test: Selectivity index, ratio of IC50 for human HDAC10 to IC50 for human HDAC6
[9] = molecular target: T3, Polyamine deacetylase HDAC10 (Homo sapiens, UniProt Q969S8); test: Inhibition of human HDAC10 using RHKKAc peptide as substrate
T3 sequence (Q969S8 whole entry): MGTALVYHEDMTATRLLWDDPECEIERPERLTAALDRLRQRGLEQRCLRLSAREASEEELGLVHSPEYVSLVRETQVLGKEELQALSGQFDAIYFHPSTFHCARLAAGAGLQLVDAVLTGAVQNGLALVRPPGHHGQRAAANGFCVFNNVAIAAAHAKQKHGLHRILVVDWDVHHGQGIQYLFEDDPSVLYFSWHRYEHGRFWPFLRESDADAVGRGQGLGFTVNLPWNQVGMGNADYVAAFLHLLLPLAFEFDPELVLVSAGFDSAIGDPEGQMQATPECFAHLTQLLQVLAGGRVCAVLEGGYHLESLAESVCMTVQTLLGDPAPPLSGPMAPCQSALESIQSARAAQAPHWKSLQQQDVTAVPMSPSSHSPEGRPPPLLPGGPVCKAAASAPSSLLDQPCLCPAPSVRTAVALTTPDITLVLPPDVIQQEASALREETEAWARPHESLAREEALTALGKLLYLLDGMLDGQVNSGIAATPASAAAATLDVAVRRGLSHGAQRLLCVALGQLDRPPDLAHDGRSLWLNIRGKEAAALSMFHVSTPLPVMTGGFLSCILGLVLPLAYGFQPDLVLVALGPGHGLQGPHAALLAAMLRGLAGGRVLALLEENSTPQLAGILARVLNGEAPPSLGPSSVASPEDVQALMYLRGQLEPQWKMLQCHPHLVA

[10] = organism: Homo sapiens; test: Selectivity index, ratio of IC50 for human HDAC3 to IC50 for human HDAC6
[11] = molecular target: Histone deacetylase 3 (Homo sapiens, UniProt O15379)
Sequence of Histone deacetylase 3 (O15379 whole entry): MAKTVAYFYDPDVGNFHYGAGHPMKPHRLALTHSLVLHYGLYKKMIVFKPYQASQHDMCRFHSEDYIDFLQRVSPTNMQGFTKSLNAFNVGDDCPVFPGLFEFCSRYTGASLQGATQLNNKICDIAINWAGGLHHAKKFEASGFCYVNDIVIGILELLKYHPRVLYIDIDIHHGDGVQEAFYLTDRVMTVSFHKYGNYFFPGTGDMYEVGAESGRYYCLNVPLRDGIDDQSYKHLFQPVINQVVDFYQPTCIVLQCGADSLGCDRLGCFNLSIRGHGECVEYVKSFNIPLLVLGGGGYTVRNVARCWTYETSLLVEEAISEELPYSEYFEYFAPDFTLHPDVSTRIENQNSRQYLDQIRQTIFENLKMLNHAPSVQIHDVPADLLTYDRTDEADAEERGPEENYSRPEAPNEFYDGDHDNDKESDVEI

[12] = molecular target: T4, Protein deacetylase HDAC6 (Homo sapiens) (UniProt Q9UBN7); test: Inhibition of HDAC6 in human SH-SY5Y cells assessed as increase in acetylation of alpha-tubulin at 0.1 to 1 uM after 24 hrs by Western blot analysis; assay type: cell-based
T4 sequence (whole entry): T1 sequence (Q9UBN7 whole entry)
How it was run: (§1)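 SH-SY5Y cells in MEM with 10% FBS at 37 °C, 5% CO2, treated 24 h at 0.1–1 µM. Lysates in HEPES/Triton buffer; 20 µg protein run on SDS-PAGE and immunoblotted for acetyl-α-tubulin, α-tubulin, acetyl-histone H3 and histone H3 with ECL detection.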

[13] = test system: SH-SY5Y; test: Inhibition of class 1 HDAC in human SH-SY5Y cells assessed as increase in acetylation of histone H3 at 0.1 to 1 uM after 24 hrs by Western blot analysis; assay type: cell-based; how it was run: as §1

SMILES	Ratio IC50 [1]	Ratio IC50 [2]	IC50 [3] [µM]	IC50 [4] [µM]	Ratio IC50 [5]	IC50 [6] [µM]	IC50 [7] [µM]	Ratio IC50 [8]	IC50 [9] [µM]	Ratio IC50 [10]	IC50 [11] [µM]	inhibition [12]	inhibition [13]
COc1cc(C(=O)c2ccc3c(ccn3S(=O)(=O)c3cccc(/C=C/C(=O)NO)c3)c2)cc(OC)c1OC	3.1	2.3	0.562	1.77	2.2	1.26	1.32	> 178	> 100	> 178	> 100		
O=C(CCCCCCNC(=O)c1cnc(N(c2ccccc2)c2ccccc2)nc1)NO												Active	Active
COc1ccc(C(=O)c2ccc3c(ccn3S(=O)(=O)c3cccc(/C=C/C(=O)NO)c3)c2)cc1OC	1.8	0.7	1.18	2.14	1.2	1.42	0.877	6.9	8.24	0.7	0.861		
COc1cc(C(=O)c2ccc3c(ccn3Cc3ccc(C(=O)NO)cc3)c2)cc(OC)c1OC			1.54										
COc1ccc(C(=O)c2ccc3c(ccn3S(=O)(=O)c3cccc(/C=C/C(=O)NO)c3)c2)cc1	0.6	1.7	0.751	0.424	1.1	0.812	1.46	7.8	5.89	0.3	0.232		
COc1ccc(C(=O)c2ccc3c(ccn3Cc3ccc(/C=C/C(=O)NO)cc3)c2)cc1	18.1	13.3	0.108	1.95	26	2.81	1.44	65.3	7.05	19	2.05		
COc1cccc(C(=O)c2ccc3c(ccn3S(=O)(=O)c3cccc(/C=C/C(=O)NO)c3)c2)c1	2.7	0.7	1.81	4.8	1.9	3.53	1.21	4.3	7.74	0.2	0.323		
COc1ccc(C(=O)c2ccc3c(ccn3Cc3ccc(C(=O)NO)cc3)c2)cc1OC	196	181	0.0155	3.03	48.8	0.756	2.8	1220	18.9	390	6.05		
COc1ccc(C(=O)c2ccc3c(ccn3S(=O)(=O)c3ccc(/C=C/C(=O)NO)cc3)c2)cc1	> 118	8.4	0.848	> 100	11.8	10	7.16	> 118	> 100	3.01	2.56		
COc1cccc(C(=O)c2ccc3c(ccn3Cc3ccc(C(=O)NO)cc3)c2)c1	313	231	0.0164	5.14	68.3	1.12	3.79	2920	47.9	310	5.09		
COc1cc(C(=O)c2ccc3c(ccn3S(=O)(=O)c3ccc(/C=C/C(=O)NO)cc3)c2)cc(OC)c1OC	11.9	8.8	0.972	11.6	5.5	5.34	8.54	> 103	> 100	1.02	0.996		
O=C(/C=C/c1cccc(S(=O)(=O)n2ccc3cc(C(=O)c4ccc(F)cc4)ccc32)c1)NO	1.3	0.16	1.42	1.8	1.9	2.75	0.23	3.7	5.24	0.04	0.0596		
Cc1ccc(C(=O)c2ccc3c(ccn3Cc3ccc(C(=O)NO)cc3)c2)cc1	609	262	0.0119	7.25	125	1.49	3.12	> 8400	> 100	329	3.91		
COc1cc(C(=O)c2ccc3c(ccn3Cc3ccc(/C=C/C(=O)NO)cc3)c2)cc(OC)c1OC	40.1	24.3	0.143	5.74	15.2	2.17	3.48						
Cc1ccc(C(=O)c2ccc3c(ccn3S(=O)(=O)c3cccc(/C=C/C(=O)NO)c3)c2)cc1	2.6	0.5	2.75	7.27	1.6	4.48	1.42	3.3	9.1	0.3	0.891		
